Results on 25 compounds are retold here after ChEMBL document CHEMBL2016475, “Discovery of small molecule HIV-1 integrase dimerization inhibitors” (Bioorg Med Chem Lett, 2012).

Active and inactive are the calls of the source. No cut-off for these calls is given here.

Human immunodeficiency virus type 1 integrase (Human immunodeficiency virus 1), sequence (Q7ZJM1 as listed by the source): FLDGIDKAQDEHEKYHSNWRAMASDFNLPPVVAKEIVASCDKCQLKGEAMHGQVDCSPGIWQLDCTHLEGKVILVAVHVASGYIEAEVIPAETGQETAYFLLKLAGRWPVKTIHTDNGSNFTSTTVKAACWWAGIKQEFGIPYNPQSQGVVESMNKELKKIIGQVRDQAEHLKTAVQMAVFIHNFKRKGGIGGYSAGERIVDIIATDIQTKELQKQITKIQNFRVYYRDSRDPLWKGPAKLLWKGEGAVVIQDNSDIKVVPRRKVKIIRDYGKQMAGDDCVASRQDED
T1 sequence (Q7ZJM1 whole entry): as the sequence (Q7ZJM1 as listed by the source) above

The first assay deals with T1, Human immunodeficiency virus type 1 integrase (Human immunodeficiency virus 1, UniProt Q7ZJM1). The assay can be described thus: Inhibition of GST-tagged HIV1 integrase and C-terminal His6-tagged HIV1 integrase dimerization after 3 hrs by AlphaScreen-based dimerization assay. The method, boiled down:
(§1)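 AlphaScreen proximity assay. GST-tagged HIV-1 IN is mixed with His6-tagged IN and incubated so monomers exchange between pre-existing dimers, giving a steady-state mix of homo- and GST/His6 heterodimers. Photon counts are normalized to DMSO and blank controls and expressed as normalized signal (%). Dose–response curves give the IC50, and single-concentration tests give percent inhibition.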
As for `COc1ccc(CNC(=O)C/C(C)=N/NC(=O)c2cc3ccccc3cc2O)cc1`, the IC50 (as a rule, the concentration that inhibits the measured activity by half) was 128 µM. On the same count and under the same terms, the value for `COc1ccc(CCNC(=O)C/C(C)=N/NC(=O)c2cc3ccccc3cc2O)cc1OC` was 38.4 µM.

The target of a further assay is Human immunodeficiency virus type 1 integrase (Human immunodeficiency virus 1) (UniProt Q7ZJM1). The assay can be described thus: Inhibition of GST-tagged HIV1 integrase and C-terminal His6-tagged HIV1 integrase dimerization at 100 uM after 3 hrs by AlphaScreen-based dimerization assay. In short, it runs like this:
as §1
`O=C(NCCNC(=O)c1cc2ccccc2o1)c1nc2ccccc2c(=O)[nH]1`: the inhibition (commonly how much of the control response was suppressed) is “inactive”. On the same count and under the same terms, the value for `COc1ccc(/C=C/C(=O)Nc2ncc(Cc3cccc(C)c3)s2)cc1` was “inactive”. Still for that read-out and setting: the value for `O=C(NCCNC(=O)c1cc2ccccc2cc1O)c1cc2ccccc2cc1O` was “inactive”; that for `COc1cccc2[nH]c(C(=O)NCCC(=O)Nc3nc4ccccc4s3)cc12` was “inactive”; that for `O=C(N/N=C/c1ccc(-c2ccc(Cl)cc2Cl)o1)c1cc2ccccc2cc1O` was 49%. `C/C(CC(=O)Nc1ccc(OCc2ccccc2)cc1)=N\NC(=O)c1cc2ccccc2cc1O`: the inhibition turned out to be 54%.

As for `O=C(CNc1ccc2ccccc2c1)N/N=C/c1ccc(-c2ccc(Cl)cc2)o1`, the inhibition came out at 49%.

In turn, `CC(CCc1ccccc1)NC(=O)c1ccc(NC(=O)C2COc3ccccc3O2)cc1` (stereo not drawn) came in with an inhibition of 14%. Still for that read-out and setting: the entry for `COc1ccc(C(=O)N/N=C(\C)CC(=O)NCc2ccccc2)cc1OC` is “inactive”; for `CCc1ccc(O)c(NC(=S)NC(=O)COc2cc(C)c(Cl)c(C)c2)c1` it is 23%; for `COc1ccc(CNC(=O)C/C(C)=N/NC(=O)c2cc3ccccc3cc2O)cc1` it is 50%. Same read-out and setting: the value for `COc1ccc(CCNC(=O)C/C(C)=N/NC(=O)c2cc3ccccc3cc2O)cc1OC` was 83%. Same read-out and setting: the figure for `COc1cccc2[nH]c(C(=O)NCCCC(=O)Nc3ccc4c(c3)OCCO4)cc12` is 50%; for `O=C(N/N=C/c1ccc(Sc2ccccn2)o1)c1cc2ccccc2cc1O` it is 30%.

For the compound `O=C(NCCNC(=O)c1nc2ccccc2c(=O)[nH]1)c1ccc2ccccc2n1`, the inhibition entry is “inactive”. As for `COc1ccc(OC)c2[nH]c(C(=O)NCCCC(=O)Nc3ccc4c(c3)OCCO4)cc12`, the inhibition is 58%. Still for that read-out and setting: the entry for `O=C(Nc1cccc(-c2cnc3ccccc3n2)c1)c1cc2ccccc2cc1O` is “inactive”; for `Cc1cc(C)cc(OCC(=O)NNC(=O)c2ccc3ccccc3c2O)c1` it is “inactive”; for `COc1cccc(-c2nc(C)c(C(=O)Nc3cc(C)ccc3O)s2)c1` it is 32%. The same measure, in the same setting: the entry for `C/C(CC(=O)Nc1ccc(Cl)c(Cl)c1)=N\NC(=O)c1cc2ccccc2cc1O` is “inactive”.

On to `CCn1c2ccccc2c2cc(NC(=O)/C=C(\C)NNC(=O)Cc3cccc4ccccc34)ccc21`, for which the inhibition result is “inactive”. On the same count and under the same terms, the entry for `Cc1ccc(C2(O)CCN(CCNC(=O)Cc3cccc(C)c3)CC2)cc1` is “inactive”; for `COc1ccc(OC)c2[nH]c(C(=O)NCCC(=O)NCCc3c[nH]c4ccccc34)cc12` it is 73%; for `Cc1ccc(C(=O)CCC(=O)Nc2nc3c(s2)CCc2c-3cnn2C)cc1C` it is 13%. Still for that read-out and setting: the entry for `C[C@H](Oc1ccc2c(c1)CCC2)C(=O)NNC(=O)Nc1cccc([N+](=O)[O-])c1` is “inactive”.

Another assay addresses T1, Human immunodeficiency virus type 1 integrase. The assay can be described thus: Inhibition of HIV1 integrase using oligodeoxynucleotide as substrate after 1 hr by ELISA.
The compound `COc1ccc(CCNC(=O)C/C(C)=N/NC(=O)c2cc3ccccc3cc2O)cc1OC` came in with an IC50 of 79 µM.
